Source: ChEMBL document CHEMBL1152452, “Modifications incorporated in CpG motifs of oligodeoxynucleotides lead to antagonist activity of toll-like receptors 7 and 9” (2009)
Activity calls are given as the source filed them. The calls are words filed in the database; no cut-off is given here.

How the values were obtained:
[1] = biological target: T1, Toll-like receptor 9 (Mus musculus) (UniProt Q9EQU3); experiment: Activation of mouse TLR9 expressed in HEK293 cells assessed as NF-kappaB level at 0.1 ug/mL after 18 hrs by reporter gene assay; format: cell-based
T1 sequence (whole entry): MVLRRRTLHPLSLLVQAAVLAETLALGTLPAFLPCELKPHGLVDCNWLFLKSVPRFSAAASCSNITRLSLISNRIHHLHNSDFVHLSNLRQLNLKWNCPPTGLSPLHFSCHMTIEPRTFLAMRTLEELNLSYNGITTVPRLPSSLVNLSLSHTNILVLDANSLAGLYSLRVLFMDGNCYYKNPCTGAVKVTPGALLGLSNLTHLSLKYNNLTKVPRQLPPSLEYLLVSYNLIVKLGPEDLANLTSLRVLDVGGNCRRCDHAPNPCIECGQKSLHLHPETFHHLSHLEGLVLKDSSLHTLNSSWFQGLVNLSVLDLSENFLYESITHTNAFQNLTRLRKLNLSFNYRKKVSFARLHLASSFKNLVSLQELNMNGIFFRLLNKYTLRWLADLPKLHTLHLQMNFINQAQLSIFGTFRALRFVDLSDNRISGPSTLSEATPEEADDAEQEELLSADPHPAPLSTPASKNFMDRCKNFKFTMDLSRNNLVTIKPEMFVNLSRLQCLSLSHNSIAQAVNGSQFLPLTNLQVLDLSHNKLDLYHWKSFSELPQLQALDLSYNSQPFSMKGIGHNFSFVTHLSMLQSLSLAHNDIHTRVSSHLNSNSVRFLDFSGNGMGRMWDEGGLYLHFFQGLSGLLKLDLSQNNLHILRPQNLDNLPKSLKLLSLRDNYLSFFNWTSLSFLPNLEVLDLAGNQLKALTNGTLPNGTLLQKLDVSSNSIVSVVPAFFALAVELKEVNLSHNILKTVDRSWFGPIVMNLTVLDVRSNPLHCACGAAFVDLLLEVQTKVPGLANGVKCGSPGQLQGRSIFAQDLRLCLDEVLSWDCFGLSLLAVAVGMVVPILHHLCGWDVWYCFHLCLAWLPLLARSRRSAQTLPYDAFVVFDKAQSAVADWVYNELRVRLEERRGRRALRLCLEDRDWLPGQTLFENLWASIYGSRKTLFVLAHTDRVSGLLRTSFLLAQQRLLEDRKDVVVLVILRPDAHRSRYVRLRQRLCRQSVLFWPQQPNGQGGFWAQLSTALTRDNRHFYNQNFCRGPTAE
How it was run: (§1)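 HEK293 cells stably expressing mouse TLR9 were transiently transfected with a SEAP reporter for 6 h, then stimulated with ODN at 0.1, 0.3 or 1 μg/mL for 18 h. Reporter expression is given as fold change in NF-κB activity over medium. Representative of two independent experiments.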

Splenocyte [2] = experiment: Inhibition of 5'-CTATCTGACGTTCTCTGT-3'-induced IL12 secretion in C57BL/6 mouse splenocytes after 24 hrs by sandwich ELISA; format: functional, cell-based
How it was run: (§2)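 Splenocytes from 5–8-week C57BL/6 mice, 5 × 10^6 cells/mL in RPMI complete medium, were co-incubated with the TLR9 agonist ODN (1 µg/mL) plus test ODN at 1 or 4 µg/mL, or over a concentration series, at 37 °C for 24 h. Supernatant IL-12 or IL-6 was measured by sandwich ELISA. Runs were done in duplicate, with three independent experiments.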

Mus musculus [3] = experiment: Immunostimulatory activity in C57BL/6 mouse assessed as inhibition of 5'-CTATCTGACGTTCTCTGT-3'-induced MIP-1alpha production in serum at 2 mg/kg, sc administered 24 hrs prior to 5'-CTATCTGACGTTCTCTGT-3' challenge measured after 2 hrs by Luminex multiplex assay; format: functional, organism-based; design: dose 2 mg/kg
How it was run: (§3)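 C57BL/6 mice received 2 mg/kg ODN sc in one flank. After 24 h, the TLR9 agonist ODN was given at 0.5 mg/kg sc in the opposite flank. Blood was drawn 2 h later and serum cytokines/chemokines were quantified by Luminex multiplex assay. Percent inhibition was taken against the agonist alone. Representative of three experiments.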

Splenocyte [4] = experiment: Inhibition of 5'-CTATCTGACGTTCTCTGT-3'-induced IL6 secretion in C57BL/6 mouse splenocytes after 24 hrs by sandwich ELISA; format: functional, cell-based; how it was run: as §2
Mus musculus [5] = experiment: Immunostimulatory activity in C57BL/6 mouse assessed as induction of MIP-1alpha level in serum at 2 mg/kg, sc after 2 hrs by Luminex multiplex assay; format: functional, organism-based; design: dose 2 mg/kg
How it was run: (§4)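 Female C57BL/6 mice, 5–6 weeks old, n = 3, received a single 2 mg/kg subcutaneous ODN injection in the right flank. Blood was taken by retro-orbital bleeding 2 h later. Naive mice served as baseline. Representative of three experiments.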

[6] = biological target: T1, Toll-like receptor 9 (Mus musculus); experiment: Activation of mouse TLR9 expressed in HEK293 cells assessed as NF-kappaB level at 1 ug/mL after 18 hrs by reporter gene assay; format: cell-based; how it was run: as §1
J774 = experiment: Inhibition of 5'-CTATCTGACGTTCTCTGT-3'-activated NF-kappaB activity in mouse J774 cells at 2.5 ug/ml after 1 hr by EMSA; format: cell-based
How it was run: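 J774 murine macrophages were grown in DMEM with 10% FBS and antibiotics, plated at 5 × 10^6 cells/well, and co-incubated for 1 h with the agonist ODN (0.5 µg/mL) and test ODN (2.5 µg/mL). Nuclear extracts were prepared and NF-κB binding was analysed by EMSA on native polyacrylamide gels with autoradiography.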

Mus musculus [7] = experiment: Immunostimulatory activity in C57BL/6 mouse assessed as inhibition of 5'-CTATCTGACGTTCTCTGT-3'-induced TNFalpha production in serum at 2 mg/kg, sc administered 24 hrs prior to 5'-CTATCTGACGTTCTCTGT-3' challenge measured after 2 hrs by Luminex multiplex assay; format: functional, organism-based; design: dose 2 mg/kg; how it was run: as §3
Mus musculus [8] = experiment: Immunostimulatory activity in C57BL/6 mouse assessed as induction of TNFalpha level in serum at 2 mg/kg, sc after 2 hrs by Luminex multiplex assay; format: functional, organism-based; design: dose 2 mg/kg; how it was run: as §4
Mus musculus [9] = experiment: Immunostimulatory activity in C57BL/6 mouse assessed as induction of IL12 level in serum at 2 mg/kg, sc after 2 hrs by sandwich ELISA; format: functional, organism-based; design: dose 2 mg/kg; how it was run: as §4
Mus musculus [10] = experiment: Immunostimulatory activity in C57BL/6 mouse assessed as inhibition of 5'-CTATCTGACGTTCTCTGT-3'-induced MCP1 production in serum at 2 mg/kg, sc administered 24 hrs prior to 5'-CTATCTGACGTTCTCTGT-3' challenge measured after 2 hrs by Luminex multiplex assay; format: functional, organism-based; design: dose 2 mg/kg; how it was run: as §3
Mus musculus [11] = experiment: Immunostimulatory activity in C57BL/6 mouse assessed as inhibition of TLR3 agonist-induced IL12 production in serum at 10 mg/kg, sc administered 24 hrs prior to TLR3 agonist challenge measured after 2 hrs by Luminex multiplex assay
Mus musculus [12] = experiment: Immunostimulatory activity in C57BL/6 mouse assessed as inhibition of 5'-CTATCTGACGTTCTCTGT-3'-induced IP10 production in serum at 5 mg/kg, sc administered 24 hrs prior to 5'-CTATCTGACGTTCTCTGT-3' challenge measured after 2 hrs by Luminex multiplex assay; format: functional; conditions: C57BL/6, sc, route subcutaneous

Row | SMILES | Activity [1] | Activity (Splenocyte [2]) | Activity (Mus musculus [3]) | Activity (Splenocyte [4]) | Activity (Mus musculus [5]) | Activity [6] | Activity (J774) | Activity (Mus musculus [7]) | Activity (Mus musculus [8]) | Activity (Mus musculus [9]) | Activity (Mus musculus [10]) | Activity (Mus musculus [11]) | inhibition in vivo at 5 mg/kg (Mus musculus [12]) [%]
1 | COC1[C@H](n2cc(C)c(N)nc2=O)O[C@H](COP(=O)(S)O[C@H]2C[C@H](n3cnc4c(N)ncnc43)O[C@@H]2COP(=O)(S)O[C@H]2C[C@H](n3cnc4c(=O)[nH]c(N)nc43)O[C@@H]2COP(=O)(S)O[C@H]2C[C@H](n3cc(C)c(=O)[nH]c3=O)O[C@@H]2COP(=O)(S)O[C@H]2C[C@H](n3ccc(N)nc3=O)O[C@@H]2COP(=O)(S)O[C@H]2C[C@H](n3cc(C)c(=O)[nH]c3=O)O[C@@H]2COP(=O)(S)O[C@H]2C[C@H](n3cnc4c(N)ncnc43)O[C@@H]2COP(=O)(S)O[C@H]2C[C@H](n3cc(C)c(=O)[nH]c3=O)O[C@@H]2COP(=O)(S)O[C@H]2C[C@H](n3ccc(N)nc3=O)O[C@@H]2CO)[C@H]1OP(=O)(S)OC[C@H]1O[C@@H](n2cnc3c(=O)[nH]c(N)nc32)C[C@@H]1OP(=O)(S)OC[C@H]1O[C@@H](n2cc(C)c(=O)[nH]c2=O)C[C@@H]1OP(=O)(S)OC[C@H]1O[C@@H](n2cc(C)c(=O)[nH]c2=O)C[C@@H]1OP(=O)(S)OC[C@H]1O[C@@H](n2ccc(N)nc2=O)C[C@@H]1OP(=O)(S)OC[C@H]1O[C@@H](n2cc(C)c(=O)[nH]c2=O)C[C@@H]1OP(=O)(S)OC[C@H]1O[C@@H](n2ccc(N)nc2=O)C[C@@H]1OP(=O)(S)OC[C@H]1O[C@@H](n2cc(C)c(=O)[nH]c2=O)C[C@@H]1OP(=O)(S)OC[C@H]1O[C@@H](n2cnc3c(=O)[nH]c(N)nc32)C[C@@H]1OP(=O)(S)OC[C@H]1O[C@@H](n2cc(C)c(=O)[nH]c2=O)C[C@@H]1O (some centres undefined) | inactive | Dose-dependent effect | Active | Dose-dependent effect | inactive | inactive | Active | Active | inactive | inactive | Active |  | 
2 | COC1[C@H](n2cnc3c(=O)[nH]c(N)nc32)O[C@H](COP(=O)(S)O[C@H]2C[C@H](n3cc(C)c(N)nc3=O)O[C@@H]2COP(=O)(S)O[C@H]2C[C@H](n3cnc4c(N)ncnc43)O[C@@H]2COP(=O)(S)O[C@H]2C[C@H](n3cnc4c(=O)[nH]c(N)nc43)O[C@@H]2COP(=O)(S)O[C@H]2C[C@H](n3cc(C)c(=O)[nH]c3=O)O[C@@H]2COP(=O)(S)O[C@H]2C[C@H](n3ccc(N)nc3=O)O[C@@H]2COP(=O)(S)O[C@H]2C[C@H](n3cc(C)c(=O)[nH]c3=O)O[C@@H]2COP(=O)(S)O[C@H]2C[C@H](n3cnc4c(N)ncnc43)O[C@@H]2COP(=O)(S)O[C@H]2C[C@H](n3cc(C)c(=O)[nH]c3=O)O[C@@H]2COP(=O)(S)O[C@H]2C[C@H](n3ccc(N)nc3=O)O[C@@H]2CO)[C@H]1OP(=O)(S)OC[C@H]1O[C@@H](n2cc(C)c(=O)[nH]c2=O)C[C@@H]1OP(=O)(S)OC[C@H]1O[C@@H](n2cc(C)c(=O)[nH]c2=O)C[C@@H]1OP(=O)(S)OC[C@H]1O[C@@H](n2ccc(N)nc2=O)C[C@@H]1OP(=O)(S)OC[C@H]1O[C@@H](n2cc(C)c(=O)[nH]c2=O)C[C@@H]1OP(=O)(S)OC[C@H]1O[C@@H](n2ccc(N)nc2=O)C[C@@H]1OP(=O)(S)OC[C@H]1O[C@@H](n2cc(C)c(=O)[nH]c2=O)C[C@@H]1OP(=O)(S)OC[C@H]1O[C@@H](n2cnc3c(=O)[nH]c(N)nc32)C[C@@H]1OP(=O)(S)OC[C@H]1O[C@@H](n2cc(C)c(=O)[nH]c2=O)C[C@@H]1O (some centres undefined) | inactive | Dose-dependent effect | Active | Dose-dependent effect | inactive | inactive | Active | Active | inactive | inactive | Active | inactive | 50
